High-throughput results from PubChem BioAssay.
An excerpt weighted towards active compounds, which were near 3.1% of everything screened.
Fh CTSL1 inh = cathepsin L1 inhibition, PFM18AAP counter-screen | recombinant F. hepatica cathepsin L1, Z-Leu-Arg-MCA fluorescence | inhibition, % at 5.96 µM | actives 0.49% (n = 300,000) | AID 1906;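 active = inhibition above the mean of all tested compounds plus 3 SD, set per screening campaign, cut at about 17% in these data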
NadD block = blocks S. aureus nicotinate mononucleotide adenylyltransferase; actives 0.78% (n = 360,000); purified NadD enzyme, colorimetric absorbance read-out; inhibition, % at 20 µM; AID 602399; in the data active = inhibition above about 26%
Myeloid diff MLP = myeloid differentiation induction | actives 1% (n = 360,000) | ER-HoxA9 myeloid progenitors, lysozyme-GFP differentiation, flow cytometry | calls only at 10 µM | AID 624256;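 active = normalized GFP-positive differentiation at or above the plate's own cutoff, the solvent-only control mean plus 3 SD; inconclusive = no clear call, values can overlap the other calls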;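 also: cells exposed to compound for four days before flow analysis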
PP5 primary = blocks human protein phosphatase 5 activity; inhibition, % at 6.7 µM; P53041; purified PP5c, OMFP substrate fluorescence; actives 0.18% (n = 320,000);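 active = inhibition above the campaign's mean inhibition across all tested compounds plus 3 SD, cut at about 9.5% in these data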
Target sequence (P53041 whole entry, looked up): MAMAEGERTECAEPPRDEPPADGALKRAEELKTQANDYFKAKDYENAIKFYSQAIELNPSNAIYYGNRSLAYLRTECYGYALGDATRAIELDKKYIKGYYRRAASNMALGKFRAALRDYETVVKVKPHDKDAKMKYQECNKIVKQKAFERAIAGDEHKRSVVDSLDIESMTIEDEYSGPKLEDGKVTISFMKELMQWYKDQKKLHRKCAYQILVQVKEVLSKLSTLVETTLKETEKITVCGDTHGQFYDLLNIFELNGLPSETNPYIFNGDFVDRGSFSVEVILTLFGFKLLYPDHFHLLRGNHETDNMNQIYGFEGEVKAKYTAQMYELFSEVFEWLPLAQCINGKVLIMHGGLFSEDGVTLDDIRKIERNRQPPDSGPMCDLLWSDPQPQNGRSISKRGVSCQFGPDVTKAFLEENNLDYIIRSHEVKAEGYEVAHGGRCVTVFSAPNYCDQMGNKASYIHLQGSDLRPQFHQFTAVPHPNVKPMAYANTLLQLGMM
HCV core dimer = HCV core protein dimerization inhibition; TR-FRET GST/Flag-core106 dimerization, 1536-well; inhibition, % at 5 µM; actives 0.33% (n = 300,000); AID 1899;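 active = inhibition above the mean of all tested compounds plus 3 SD, set per screening campaign, cut at about 45% in these data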
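Assay system: Tagged HCV core106 pair (GST and Flag) | Buffer or medium: KF-containing HEPES buffer, pH 7.45, DTT, CHAPS, BSA | Also added: Eu donor and XL665 acceptor anti-tag antibodies | Dosing: One concentration, 5 µM, in 0.5% DMSO | Timing: 4 h at 22.5 °C | Technique: TR-FRET 671 and 617 nm emission | Repeats: Singlicate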
PP1 inh = blocks human PP1-alpha phosphatase, a PP5 counter-screen; actives 0.9% (n = 320,000); P62136; purified PP1alpha, OMFP fluorescence; inhibition, % at 6.7 µM;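 active = inhibition above the mean inhibition of all tested compounds plus 3 SD, computed separately for each screening campaign, cut at about 15% in these data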
NadD conf = confirmation of Staphylococcus aureus NadD inhibitors; inhibition, % at 20 µM; actives 13% (n = 2,000); shares compounds with NadD block; AID 624309; purified S. aureus NadD, colorimetric enzyme assay; in the data active = inhibition mostly above about 42%, no sharp cut-off; inactive = mostly below about 42%
Each line names hits and unclear results; the compound was inactive in the other large screens (follow-up assays come after a bar, where shown).

O=c1cc(O)cc2n1CCC2	none (no result: Fh CTSL1 inh, PP5 primary, HCV core dimer, PP1 inh)
Cc1ccc(NC(=O)c2sc3nc4c(c(-c5ccco5)c3c2N)CCC4)cc1	NadD block 31 | NadD conf inactive
C(=Cc1c[nH]c2ccccc12)c1nccc2ccccc12	none (no result: Fh CTSL1 inh, PP5 primary, HCV core dimer, PP1 inh)
Cc1cc(-c2cc(C(=O)O)c3ccccc3n2)c(C)s1	NadD block 58 | NadD conf inactive
CC(=O)N1N=C(c2ccccc2)CC1c1cn(Cc2ccccc2)c2ccccc12 (stereo not drawn)	none
N#Cc1ccc(NC(=O)Cn2cnc([N+](=O)[O-])c2)cc1	none
CCOc1cccc(C2C(C(=O)c3ccc(C)o3)=C(O)C(=O)N2Cc2ccncc2)c1 (stereo not drawn)	none
Cc1cccc(CN2CCC(CNC(=O)Cn3ncc4c([nH]c5ccccc54)c3=O)CC2)c1	none
N#Cc1cc(C(=O)c2ccccc2O)cn(-c2nccs2)c1=O	none
COc1cc2cc(Oc3ccc4ccc(=O)oc4c3)c(=O)oc2cc1OC(=O)/C=C/c1ccccc1	NadD block 32 | NadD conf inactive
Cc1sc2ncnc(N3CCC(C(=O)NCC(=O)Nc4ccc(F)c(F)c4)CC3)c2c1C	Myeloid diff MLP inconclusive
N#C/C(=C\c1c[nH]c2ccccc12)C(=O)Nc1ncc(Cc2ccc(Cl)cc2Cl)s1	NadD block 38 | NadD conf inactive
Cc1cc(=O)n2[nH]c(C)c(-c3ccccc3)c2n1	none
Cc1ccc(-c2nn(-c3ccccc3)cc2/C=N/n2c(-c3cccs3)n[nH]c2=S)cc1	NadD block 41.0 | NadD conf inactive
O=[N+]([O-])c1ccc(/C=N/Nc2nc(-c3ccccc3)c3cc(Br)ccc3n2)o1	NadD block 41.4 | NadD conf inactive
Cc1nnc(NC(=O)c2sc3nc(-c4cccs4)cc(C(F)(F)F)c3c2N)s1	NadD block 30, Myeloid diff MLP active | NadD conf inactive
O=C(/C=C/c1ccccc1)NC(=S)NNC(=O)c1cccnc1	none
CCOc1ccccc1/C=N/NC(=O)Cc1csc(Nc2cccc(C(F)(F)F)c2)n1	NadD block 38 (no result: Myeloid diff MLP) | NadD conf inactive
CCN(CC)C(=O)c1sc2nc(-c3cccs3)cc(-c3cccs3)c2c1N	NadD block 73, Myeloid diff MLP active | NadD conf inactive
CCN(CC)C(=O)c1sc2nc(-c3cccs3)cc(-c3ccc(Cl)cc3)c2c1N	NadD block 44 | NadD conf inactive
COc1ccc([N+](=O)[O-])cc1NC(=O)C1C2C=CC(C2)C1C(=O)O (stereo not drawn)	none
Cc1cc(O)c(C(=O)/C=C/c2cccc([N+](=O)[O-])c2)c(=O)o1	NadD block 35 | NadD conf inactive
Cc1ccccc1NC(=S)NC(=O)c1cc(-c2ccccc2)nc2ccccc12	NadD block 38 | NadD conf inactive
COc1ccccc1Cc1c(-c2ccco2)nc2cc(C)c(Br)c(C)n12	NadD block 60 (no result: Fh CTSL1 inh, PP5 primary, HCV core dimer, PP1 inh) | NadD conf inactive
COc1ccc(C(=O)NC2CCN(CC(=O)NCc3ccccc3F)CC2)cc1	NadD block 40 | NadD conf inactive
COc1ccc(C2=NN(C(=O)CSc3nc(=O)n4cccc(C)c4n3)C(c3ccc(C)cc3)C2)cc1 (stereo not drawn)	NadD block 36 | NadD conf inactive
CC(Sc1nnnn1-c1ccc(O)cc1)C(=O)NC1CCCCC1C (stereo not drawn)	none
CCCCN(C(=O)c1cccc(N2C(=O)c3ccccc3C2=O)c1)c1c(N)n(CC(C)C)c(=O)[nH]c1=O	none (no result: Fh CTSL1 inh, HCV core dimer)
CCN1CCSc2ccc(C(=O)NCc3ccccc3C)cc21	none
CCCCC1=CC2=CC(=O)C(C)(OC(=O)C3CCCC3)C(=O)C2=CO1 (stereo not drawn)	NadD block 53 | NadD conf inactive
Cc1c(C#N)c2ccccc2n1CC(=O)NC(C)c1ccccc1 (stereo not drawn)	none
Cc1ccc(CNC(=O)c2ccc(N3CCC4(CC3)CC(c3ccccc3)=NO4)c(NC(=O)c3ccc(Br)cc3)c2)cc1	NadD block 35.6 | NadD conf inactive
CCN(CC(=O)NC(=O)Nc1ccccc1F)Cc1ccccc1	none
O=C(c1ccoc1)N1CCN(c2cc(-c3cccc(F)c3)nc3cc(-c4cccc(Cl)c4)nn23)CC1	NadD block 45 (no result: Fh CTSL1 inh, PP5 primary, HCV core dimer, PP1 inh) | NadD conf inactive
Clc1cccc(Cc2c(-c3ccco3)nc3ccc(Br)cn23)c1	NadD block 41 (no result: Fh CTSL1 inh, PP5 primary, HCV core dimer, PP1 inh) | NadD conf inactive
COc1ccc(NC(=O)CS(=O)(=O)c2cn(CC(=O)N3CCCC3)c3ccccc23)c(OC)c1	none
C[C@H](NC(=O)[C@@H]1Cc2ccccc2CN1)C(=O)Nc1ccc2c(c1)OCO2	none
C=CCN(CC=C)S(=O)(=O)c1ccc(NC(=S)NC(=O)/C=C/c2cccc3ccccc23)cc1	NadD block 31, HCV core dimer 56 | NadD conf inactive
Cc1cc(C)n2nc(C(=O)N/N=C/c3ccc(Cl)cc3)nc2n1	none
Cc1ccc2nc(N/N=C\c3ccc([N+](=O)[O-])o3)nc(-c3ccccc3)c2c1	NadD block 37.1 | NadD conf inactive
COc1ccc(-c2nc(NC(=O)C3=NN(c4cccc(C)c4)C(=O)CC3)sc2C)cc1	NadD block 31 | NadD conf inactive
COCCn1c(C)cc(C2=NNC(=Nc3ccc(Cl)cc3Cl)SC2)c1C	NadD block 35.6 | NadD conf inactive
Cc1cccc(N=C2NN=C(c3c(C)[nH]c4ccccc34)CS2)c1	NadD block 36 | NadD conf inactive
C[C@@H]1CN([C@H](C)CO)C(=O)CCCn2cc(nn2)CO[C@H]1CN(C)S(=O)(=O)c1ccccc1F	none (no result: Fh CTSL1 inh, PP5 primary, HCV core dimer, PP1 inh)
O=[N+]([O-])c1cc(S(=O)(=O)Nc2cccc(Cl)c2)ccc1N/N=C/c1ccc(N2CCOCC2)cc1	NadD block 28 | NadD conf inactive
C=C1CN(Cc2ccccc2)S(=O)(=O)c2ccccc21	NadD block 42.3 | NadD conf inactive
CC1(C(=O)NS(=O)(=O)c2ccccc2Cl)CCN1C(=O)CCc1ccccc1 (stereo not drawn)	none (no result: Fh CTSL1 inh, PP5 primary, HCV core dimer, PP1 inh)
C#CCN(C[C@H]1[C@H](OC(=O)NCC2CCCCC2)[C@H](OC(=O)NCC2CCCCC2)C[C@H]2C(=O)N(c3ccccc3)C(=O)[C@@H]12)S(=O)(=O)c1ccc(C)cc1	NadD block 37 (no result: Fh CTSL1 inh, PP5 primary, HCV core dimer, PP1 inh) | NadD conf inactive
